{"data": "Results pooled from the literature", "action": "inhibitor", "SLC6A3": "Sodium-dependent dopamine transporter (SLC6A3, Homo sapiens, UniProt Q01959)", "CA12": "Carbonic anhydrase 12 (CA12, Homo sapiens, UniProt O43570)", "DRD3": "D(3) dopamine receptor (DRD3, Homo sapiens, UniProt P35462)", "USP51": "Ubiquitin carboxyl-terminal hydrolase 51 (USP51, Homo sapiens, UniProt Q70EK9)", "note": "Each line is one published result; the experiments were not run side by side."}
{"Compound": "Clc1ccc(C(c2ccc(Cl)cc2)c2nnnn2CCCCN2CCN(CCCc3ccccc3)CC2)cc1", "target": "SLC6A3", "effect on": "transporter uptake", "cells": "HEK293", "concentration": "1 µM", "inhibition": "72.7%"}
{"Compound": "N#CC1CSc2[nH]c(=O)sc2C1c1cn(-c2ccccc2)nc1-c1ccc(Br)cc1 (stereo not drawn)", "target": "CA12", "effect on": "enzyme activity", "method": "absorbance", "concentration": "10 nM", "inhibition": "28.1%"}
{"Compound": "CC(=O)Nc1ccc(N2C(=O)CC(NCCc3ccccc3)C2=O)cc1 (stereo not drawn)", "target": "DRD3", "effect on": "enzyme activity", "concentration": "10 µM", "inhibition": "5.54%"}
{"Compound": "CCOC(=O)C1CSc2[nH]c(=O)sc2C1c1cn(-c2ccccc2)nc1-c1ccccc1 (stereo not drawn)", "target": "CA12", "effect on": "enzyme activity", "method": "absorbance", "concentration": "0.1 µM", "inhibition": "27.5%"}
{"Compound": "O=C1C[C@@H](c2ccccc2)Oc2cc(O)cc(O)c21", "target": "USP51", "effect on": "enzyme activity", "concentration": "5 µM", "inhibition": "2%"}
{"Compound": "CC(O)c1ccc(-c2ccc(CNCCc3c[nH]c4ccccc34)o2)cc1 (stereo not drawn)", "target": "DRD3", "effect on": "enzyme activity", "concentration": "10 µM", "inhibition": "31.3%"}
{"Compound": "O=C1c2cccc(O)c2C(=O)c2c(O)cccc21", "target": "USP51", "effect on": "enzyme activity", "concentration": "5 µM", "inhibition": "14%"}
{"Compound": "Cc1[nH]n(-c2ccc([N+](=O)[O-])cc2)c(=O)c1C=NCCN1CCN(C(=O)c2cccc(F)c2)CC1", "target": "DRD3", "effect on": "enzyme activity", "concentration": "10 µM", "inhibition": "-24.9%"}
{"Compound": "O=C(O)c1cc(O)c(O)c(O)c1", "target": "USP51", "effect on": "enzyme activity", "concentration": "5 µM", "inhibition": "99%"}
{"Compound": "Cc1ccc(-c2nn(-c3ccccc3)cc2C2c3sc(=O)[nH]c3SC3C(=O)N(c4ccccc4)C(=O)C32)cc1 (stereo not drawn)", "target": "CA12", "effect on": "enzyme activity", "method": "absorbance", "concentration": "10 µM", "inhibition": "73.9%"}
{"Compound": "Fc1ccc(C(c2ccc(F)cc2)c2nnnn2CCCCN2CCC(Cc3ccccc3)CC2)cc1", "target": "SLC6A3", "effect on": "transporter uptake", "cells": "HEK293", "concentration": "1 µM", "inhibition": "92.3%"}
{"Compound": "CCOC(=O)C1CSc2[nH]c(=O)sc2C1c1cn(-c2ccccc2)nc1-c1ccc(Br)cc1 (stereo not drawn)", "target": "CA12", "effect on": "enzyme activity", "method": "absorbance", "concentration": "1 µM", "inhibition": "55.8%"}
{"Compound": "CC1(C)[C@@H](O)CC[C@]2(C)[C@H]3C(=O)C=C4[C@@H]5C[C@@](C)(C(=O)O)CC[C@]5(C)CC[C@@]4(C)[C@]3(C)CC[C@@H]12", "target": "USP51", "effect on": "enzyme activity", "concentration": "5 µM", "inhibition": "3%"}
{"Compound": "O=C1C2CCCN2C(=O)N1CCCCN1CCN(c2cccc(Cl)c2)CC1 (stereo not drawn)", "target": "DRD3", "effect on": "enzyme activity", "concentration": "10 µM", "inhibition": "63.4%"}
{"Compound": "CCOC(=O)C1CSc2[nH]c(=O)sc2C1c1cn(-c2ccccc2)nc1-c1ccc(OC)cc1 (stereo not drawn)", "target": "CA12", "effect on": "enzyme activity", "method": "absorbance", "concentration": "10 µM", "inhibition": "78%"}
